# Assay outcomes deposited in PubChem BioAssay by Johns Hopkins Ion Channel Center.
# Sampled rows, rich in hits. Any-hit rate of the full collection: about 3%.
# TRPC6 activator: mouse TRPC6 channel activators, primary screen, cell-based, HEK293, membrane potential dye; HEK293-TRPC6 membrane potential dye fluorescence; active compounds read high; B-score at 10 µM; 310,000 tested, 0.13% active; AID 2550, 2010;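 active = B-score of the integrated fluorescence ratio above library mean plus 3 SD, and starting fluorescence ratio within library mean plus 5 SD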;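 note: higher score means more depolarization so channel activation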
# TRPC4 PAM: positive allosteric modulators of TRPC4, primary screen, cell-based, mouse TRPC4beta, HEK293 mu-opioid, Fluo-4 calcium | B-score at 10 µM | 310,000 tested, 0.42% active | AID 2227, 2009 | Short transient receptor potential channel 4 (Mus musculus), Q9QUQ5 | DAMGO EC20, Fluo-4 Ca2+ flux; active compounds read high;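 active = B-score of calcium response area above 5 SD of library B-scores, with initial fluorescence ratio within 5 SD of library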;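 note: B-score of integrated fluorescence ratio over time as area under calcium response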
# TRPC4 agonist: activators of mouse TRPC4 channel, primary screen, Fluo4 calcium, HEK293 TRPC4beta/mu-opioid cells; 310,000 tested, 0.49% active; Short transient receptor potential channel 4 (Mus musculus), Q9QUQ5; AID 2237, 2010; B-score at 10 µM; Fluo4 calcium fluorescence; active compounds read high;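 active = B-score above 5 SD of library B-scores, and initial fluorescence ratio not above library mean plus 5 SD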;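 note: positive B-score marks a calcium rise read as TRPC4 activation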
#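 Material: TRPC4beta and mu-opioid receptor HEK293 stable cells | Incubation: 45 min room-temperature Fluo4 loading, 110 s read | Detection: Kinetic Fluo4 calcium fluorescence | Measure: Integrated baseline-normalised fluorescence ratio, converted to per-well B score | Benchmarks: Low control buffer alone, high control maximal DAMGO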
# Kir21 inh: inhibitors of mouse Kir2.1 inward-rectifier potassium channel | Inward rectifier potassium channel 2 (Mus musculus), P35561 | HEK293-Kir2.1, FluxOR thallium flux fluorescence; active compounds read low | B-score at 10 µM | 310,000 tested, 0.85% active;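 active = fluorescence ratio B-score at or below minus 3 SD of library scores, with starting-brightness B-score within 2 SD, cut at about -4.2 in these data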;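 note: channel flux triggered by added potassium and thallium sulfate stimulus; B-score of peak minus minimum fluorescence over baseline after thallium stimulus; more negative B-score means stronger Kir2.1 block with less thallium influx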
# Target sequence (P35561 whole entry, looked up): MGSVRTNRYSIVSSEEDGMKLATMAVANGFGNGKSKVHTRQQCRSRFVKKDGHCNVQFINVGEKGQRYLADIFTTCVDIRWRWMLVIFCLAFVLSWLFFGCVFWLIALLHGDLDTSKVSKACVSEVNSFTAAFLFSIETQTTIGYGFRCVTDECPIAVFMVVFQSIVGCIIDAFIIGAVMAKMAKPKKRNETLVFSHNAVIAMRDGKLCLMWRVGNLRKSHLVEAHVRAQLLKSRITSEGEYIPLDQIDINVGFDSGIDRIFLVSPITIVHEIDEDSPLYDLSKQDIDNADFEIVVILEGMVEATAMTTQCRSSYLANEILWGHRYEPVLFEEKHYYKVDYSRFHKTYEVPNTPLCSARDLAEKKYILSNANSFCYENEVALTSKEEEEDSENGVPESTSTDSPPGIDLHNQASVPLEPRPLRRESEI
# TRPC6 inh: mouse TRPC6 channel inhibitors, primary screen, cell-based, HEK293, membrane potential dye | 310,000 tested, 1.1% active | ACh-evoked depolarization; active compounds read low | B-score at 10 µM | Short transient receptor potential channel 6 (Mus musculus), Q61143;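 active = B-score under library mean minus 3 SD, initial fluorescence not abnormally high, positive integrated signal ratio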;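 note: B-score derived from integrated fluorescence ratio over the kinetic read; more negative B-score means stronger inhibition of depolarization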
# TRPC4 block: inhibitors of mouse TRPC4 channel, primary screen, Fluo4 calcium, HEK293 TRPC4beta/mu-opioid cells | B-score at 10 µM | 300,000 tested, 0.39% active | AID 2247, 2010 | Short transient receptor potential channel 4 (Mus musculus), Q9QUQ5 | DAMGO-evoked Fluo4 calcium flux; active compounds read low;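 active = B-score over 3 SD under the library average, no early fluorescence shift, positive overall ratio signal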
#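 Assay system: HEK293 cells with stable TRPC4beta plus mu-opioid receptor expression. Dosing: single dose. Measured by: Fluo4 Ca2+ flux fluorescence. Also added: DAMGO in two steps, submaximal then maximal. Read-out: B score from integrated Fluo4 fluorescence ratio.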
# * = called active by the depositor; i = inactive.
SMILES,TRPC6 activator,TRPC4 PAM,TRPC4 agonist,Kir21 inh,TRPC6 inh,TRPC4 block
COc1ccc(CN(C(=O)c2snc(C(N)=O)c2N)C(CC(C)C)C(=O)NC2CCCCC2)cc1 (stereo unspecified),i,i,i,-0.56,i,-7*
COc1cc(CNCCO)cc(Cl)c1OCc1ccccc1Cl,i,i,i,-7*,i,i
O=C(Cc1ccccc1)NCC(=O)OC(c1ccccc1)c1ccccc1,i,i,i,-5.4*,i,i
COCCCN1C(=O)c2[nH]nc(-c3ccccc3O)c2C1c1ccc(Cl)cc1 (stereo unspecified),i,13*,i,0.08,i,i
CC(C)C(NC(=O)OCc1ccccc1)C(=O)NC1CCCCC1 (stereo unspecified),i,i,i,-0.4,i,i
Cc1csc2c(N3CCN(C(=O)Nc4ccc(OC(F)(F)F)cc4)CC3)ncnc12,i,i,98*,-1.2,i,i
COc1cccc(Cl)c1NC(=O)N1CCN(c2ccnc3cc(Cl)ccc23)CC1,i,i,i,-0.59,i,i
C/C(Cl)=C\Cn1c(N2CCCC2)nc2c1c(=O)n(C)c(=O)n2C,i,i,i,0.77,i,i
CC(=O)N1c2ccccc2C(C)(c2ccccc2)CC1(C)C (stereo unspecified),i,i,i,0.77,i,-6*
Cc1cc(C)n(C(=O)/C(C#N)=N/Nc2cc(Cl)cc(Cl)c2)n1,i,i,i,-1.6,-6.5*,i
COc1ccc(Br)cc1CN(C)CC(=O)Nc1ccccc1Cl,i,i,i,-5.4*,i,i
C/C(=N\Nc1nc2ccccc2[nH]1)c1cc2ccccc2o1,i,i,i,-1.1,i,i
CC(C)(C)C(=O)O/N=C(\N)Cc1ccc(-c2csnn2)cc1,i,i,i,-0.53,i,i
COc1cccc(CN(C)C(=O)CCN(c2ccccc2)S(=O)(=O)c2ccc(C)cc2)c1OC,i,i,i,-0.59,i,i
COc1ccccc1-c1noc2ncnc(Nc3ccc4c(c3)OCO4)c12,i,i,i,1.4,i,i
Nc1nc(Cl)nc2c1ncn2[C@@H]1O[C@H](CO)[C@@H](O)[C@H]1O,i,i,50*,-0.77,i,i
COc1cc(CN2CCCC(C(=O)c3ccccc3SC)C2)cc(OC)c1 (stereo unspecified),i,i,i,-2.1,i,-6*
COc1ccc(Cl)cc1C(=O)NCC(c1ccco1)N1CCCC1 (stereo unspecified),i,i,52*,-1.2,i,i
Cc1ccc2c(c1)C(=O)N(CCCCO)C2=O,i,i,i,0.14,i,i
Cc1ccc(NC(=S)NC2CCSc3ccccc32)cc1C (stereo unspecified),i,i,i,0.68,i,i
OC(CNc1ncnc2sccc12)c1ccccc1 (stereo unspecified),i,i,i,1.9,i,i
Clc1ccc(SCCn2ccnc2)cc1,i,i,63*,-0.08,i,i
COc1ccc(CCn2c(N)c(C#N)c3nc4ccccc4nc32)cc1OC,i,i,i,0.55,i,-6*
COc1cccc(N(C(=O)c2snc(C(N)=O)c2N)C(C(=O)NCC2CCCO2)c2ccc3ncccc3c2)c1 (stereo unspecified),i,i,i,0.63,i,-6*
